# According to ChEMBL document CHEMBL2311469, “Development of new cathepsin B inhibitors: combining bioisosteric replacements and structure-based design to explore the structure-activity relationships of nitroxoline derivatives” (J Med Chem, 2013):
# Activity calls are given as the source filed them. The calls are words filed in the database; no cut-off is given here.
# Key:
# Cathepsin B [1] = target: T1, Cathepsin B (Homo sapiens, UniProt P07858); test: Noncompetitive inhibition of human recombinant cathepsin B exopeptidase activity using Abz-Gly-Ile-Val-Arg-Ala-Lys(Dnp)-OH substrate
# Summary of the method: (§1)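 Human recombinant catB, preactivated 5 min at 37 °C in assay buffer containing 0.1% PEG 8000, 5 mM DTT and 1.5 mM EDTA. […] Exopeptidase: 60 mM acetate pH 5.0, Abz-GIVRAK(Dnp)-OH 1/3/6 μM (Km 6.3 μM). Inhibitor 0–200 μM, 5% DMSO, 37 °C, fluorescence rate; two runs in duplicate.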
# Cathepsin B [2] = target: T1, Cathepsin B; test: Mixed inhibition of human recombinant cathepsin B endopeptidase activity using Z-Arg-Arg-AMC substrate assessed as inhibition constant for enzyme-substrate-inhibitor complex
# Cathepsin B [3] = target: T1, Cathepsin B; test: Mixed inhibition of human recombinant cathepsin B […] assessed as inhibition constant for enzyme-inhibitor complex
# Cathepsin B [4] = target: T1, Cathepsin B; test: Inhibition of human recombinant cathepsin B endopeptidase activity using Z-Arg-Arg-AMC substrate
# Cathepsin B [5] = target: T1, Cathepsin B; test: Inhibition of human recombinant cathepsin B exopeptidase activity using Abz-Gly-Ile-Val-Arg-Ala-Lys(Dnp)-OH substrate
# Cathepsin B [6] = target: T1, Cathepsin B; test: Competitive inhibition of human recombinant cathepsin B exopeptidase activity using Abz-Gly-Ile-Val-Arg-Ala-Lys(Dnp)-OH substrate assessed as inhibition constant for enzyme-inhibitor complex; summary of the method: as §1
# Cathepsin B [7] = target: T1, Cathepsin B; test: Uncompetitive inhibition of human recombinant […] assessed as inhibition constant for enzyme-substrate-inhibitor complex
# Homo sapiens [8] = organism: Homo sapiens; test: Selectivity ratio of Ki for human liver cathepsin H to Ki for human recombinant cathepsin B
# Homo sapiens [9] = organism: Homo sapiens; test: Selectivity ratio of Ki for human recombinant cathepsin L to Ki for human recombinant cathepsin B
# Cathepsin B [10] = target: T1, Cathepsin B; test: Inhibition of human recombinant cathepsin B exopeptidase activity using Abz-Gly-Ile-Val-Arg-Ala-Lys(Dnp)-OH substrate at 50 uM
# Summary of the method: (§2)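 Single-point screen at 50 μM inhibitor with 5% DMSO and 0.01% Triton X-100, at 37 °C. Endopeptidase: catB 5 nM with Z-Arg-Arg-AMC 5 μM, phosphate pH 6.0, ex 380/em 460 nm. Exopeptidase: catB 0.5 nM with Abz-GIVRAK(Dnp)-OH 1 μM, acetate pH 5.0, ex 320/em 420 nm. Relative inhibition = 100(1 − vi/vo). Two runs in duplicate.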
# Cathepsin B [11] = target: T1, Cathepsin B; test: Inhibition of human recombinant cathepsin B endopeptidase activity using Z-Arg-Arg-AMC substrate at 50 uM; summary of the method: as §2
# Cathepsin B [12] = target: T1, Cathepsin B; test: Noncompetitive inhibition of cathepsin B (unknown origin) exopeptidase activity assessed as inhibition constant for enzyme-inhibitor complex
# Cathepsin B [13] = target: T1, Cathepsin B; test: Mixed inhibition of cathepsin B (unknown origin) endopeptidase activity assessed as inhibition constant for enzyme-substrate-inhibitor complex
# Cathepsin B [14] = target: T1, Cathepsin B; test: Mixed inhibition of cathepsin B (unknown origin) endopeptidase activity assessed as inhibition constant for enzyme-inhibitor complex
# Cathepsin B [15] = target: T1, Cathepsin B; test: Mixed inhibition of human recombinant cathepsin B exopeptidase activity using Abz-Gly-Ile-Val-Arg-Ala-Lys(Dnp)-OH substrate assessed as inhibition constant for enzyme-substrate-inhibitor complex
# Summary of the method: (§3)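 Recombinant human catB was preactivated for 5 min at 37 °C in 60 mM acetate pH 5.0 with 0.1% PEG 8000, 5 mM DTT and 1.5 mM EDTA. Abz-GIVRAK(Dnp)-OH was used at 1, 3 and 6 μM (Km 6.3 μM), with inhibitor at 0–200 μM (seven levels) and 5% DMSO. […] Run twice, each in duplicate.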
# Cathepsin B [16] = target: T1, Cathepsin B; test: Mixed inhibition of human recombinant cathepsin B exopeptidase activity using Abz-Gly-Ile-Val-Arg-Ala-Lys(Dnp)-OH substrate assessed as inhibition constant for enzyme-inhibitor complex; summary of the method: as §3
# Procathepsin L = Procathepsin L (Homo sapiens, UniProt P07711); test: Competitive inhibition of human recombinant cathepsin L endopeptidase activity using Z-FR-AMC substrate expressed in Escherichia coli assessed as inhibition constant for enzyme-inhibitor complex
# Chain of Procathepsin L (P07711 whole entry): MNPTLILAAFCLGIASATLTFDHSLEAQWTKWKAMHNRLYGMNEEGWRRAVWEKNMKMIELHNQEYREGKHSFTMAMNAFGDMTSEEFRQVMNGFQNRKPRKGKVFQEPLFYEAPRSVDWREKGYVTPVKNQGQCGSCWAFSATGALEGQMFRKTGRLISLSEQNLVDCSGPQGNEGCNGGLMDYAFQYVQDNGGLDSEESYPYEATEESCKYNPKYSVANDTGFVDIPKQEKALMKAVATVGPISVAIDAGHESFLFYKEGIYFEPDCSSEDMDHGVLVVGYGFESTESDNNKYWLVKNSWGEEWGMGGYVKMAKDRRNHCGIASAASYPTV
# Summary of the method: (§4)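 Ki from rates at three substrate levels with inhibitor at 0, 20, 40, 60, 80, 100 and 200 μM. Enzymes were preactivated 5 min at 37 °C. CatL (recombinant, E. coli): 100 mM acetate pH 5.5, Z-Phe-Arg-AMC 0.5/1/4 μM. CatH (native, human liver): 100 mM phosphate pH 6.8, Arg-AMC 20/80/160 μM. Buffers held 0.1% PEG 8000, 5 mM DTT and 1.5 mM EDTA, plus 5% DMSO. Two runs in duplicate.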
# Pro-cathepsin H = target: T2, Pro-cathepsin H (Homo sapiens, UniProt P09668); test: Uncompetitive inhibition of human liver cathepsin H endopeptidase activity using R-AMC substrate assessed as inhibition constant for enzyme-substrate-inhibitor complex; summary of the method: as §4
# T2 sequence (P09668 whole entry): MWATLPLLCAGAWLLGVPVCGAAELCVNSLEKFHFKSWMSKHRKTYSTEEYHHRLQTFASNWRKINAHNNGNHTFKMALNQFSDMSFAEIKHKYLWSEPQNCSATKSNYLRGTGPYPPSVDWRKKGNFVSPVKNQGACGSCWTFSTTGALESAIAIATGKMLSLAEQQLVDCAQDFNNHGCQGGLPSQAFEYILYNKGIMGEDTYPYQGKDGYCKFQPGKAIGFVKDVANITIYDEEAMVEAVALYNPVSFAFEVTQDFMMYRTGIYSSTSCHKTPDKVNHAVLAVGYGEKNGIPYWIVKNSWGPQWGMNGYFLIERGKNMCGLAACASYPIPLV
Compound,Ki (Cathepsin B [1]),Ki (Cathepsin B [2]),Ki (Cathepsin B [3]),further results
O=[N+]([O-])c1ccc(NCc2ccccn2)c2ncccc12,47 µM,87 µM,107 µM,–
O=S(=O)(O)c1ccc(O)c2ccccc12,–,–,–,inhibition (Cathepsin B [4]): inactive
C#CCNc1ccc([N+](=O)[O-])c2cccnc12,–,–,–,inhibition (Cathepsin B [5]): inactive; inhibition (Cathepsin B [4]): inactive
O=[N+]([O-])c1ccc(N2CCOCC2)c2ccccc12,85 µM,125 µM,289 µM,–
O=C(O)c1cc([N+](=O)[O-])c2cccnc2c1O,–,–,–,Ki (Cathepsin B [6]): 221 µM; Ki (Cathepsin B [7]): 117 µM
O=[N+]([O-])c1ccc(O)c2ccccc12,–,84 µM,373 µM,inhibition (Cathepsin B [5]): inactive
O=[N+]([O-])c1cc(CNCc2ccccc2)c(O)c2ncccc12,154 µM,58 µM,198 µM,–
O=[N+]([O-])c1ccc(O)c2ncccc12 [NITROXOLINE],–,–,–,Ratio Ki (Homo sapiens [8]): 7.4; Ratio Ki (Homo sapiens [9]): 4.8; inhibition (Cathepsin B [10]): 24.7%; inhibition (Cathepsin B [11]): 21.9%; Ki (Cathepsin B [12]): 272 µM; Ki (Cathepsin B [13]): 39.5 µM; Ki (Cathepsin B [14]): 154 µM
CN(CC#N)Cc1cc([N+](=O)[O-])c2cccnc2c1O,172 µM,76 µM,126 µM,–
CN(Cc1ccccc1)c1ccc([N+](=O)[O-])c2cccnc12,–,137 µM,242 µM,Ki (Cathepsin B [6]): 196 µM
Nc1c(O)cc(S(=O)(=O)O)c2ccccc12,–,–,–,inhibition (Cathepsin B [4]): inactive
C[C@@H]1CCCCN1Cc1cc([N+](=O)[O-])c2cccnc2c1O,243 µM,116 µM,203 µM,–
O=[N+]([O-])c1ccc(N2CCOCC2)c2ncccc12,155 µM,153 µM,180 µM,–
CCN(CC)C(=O)C1CCCN(c2ccc([N+](=O)[O-])c3cccnc23)C1 (racemic),–,117 µM,155 µM,Ki (Cathepsin B [15]): 36 µM; Ki (Cathepsin B [16]): 105 µM
CN(C)c1ccc([N+](=O)[O-])c2cccnc12,–,–,–,inhibition (Cathepsin B [5]): inactive; inhibition (Cathepsin B [4]): inactive
O=[N+]([O-])c1ccc(N2CCCC2)c2ccccc12,34 µM,277 µM,170 µM,Ratio Ki (Homo sapiens [8]): 7; Ratio Ki (Homo sapiens [9]): > 6; Ki (Procathepsin L): 245 µM; Ki (Pro-cathepsin H): 251 µM
CCOC(=O)C1CCN(c2ccc([N+](=O)[O-])c3cccnc23)CC1,38 µM,113 µM,162 µM,–
